Entries after “also recorded” stand apart in the source; their conditions may differ. One block for each compound: values may come before it.
Columns and labels:
[1] = molecular target: chymotrypsin-like (ChT-L) activities of the 20S proteasome (Homo sapiens, UniProt P28074); assay: Inhibition of chymotrypsin-like; assay type: biochemical; conditions: qualitative statements in text
[2] = molecular target: chymotrypsin-like activity of the proteasome (Homo sapiens, UniProt P28074); assay: Enzyme kinetic study; assay type: biochemical
Procedure, shortened: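 The 20S proteasome chymotrypsin-like activity was measured across a range of Suc-Leu-Leu-Val-Tyr-AMC concentrations, with or without 2 μM or 4 μM test compound. Cleaved substrate was read as fluorescence units, and reaction rates were plotted as Lineweaver-Burk plots to derive Km and Vmax. Each point is the average of two independent experiments.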

HeLa Ub^G76V-GFP cells = assay: Cell based proteasome assay: accumulation of UbG76V-GFP; conditions: 7.5 uM for 24 hours; fluorescence microscope
Procedure, shortened: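 HeLa cells stably expressing UbG76V-GFP, seeded at 10,000 cells per well in growth medium, were cultured with test compound (7.5 uM) for 24 hours. Intracellular UbG76V-GFP accumulation was recorded as green fluorescence by fluorescence microscopy.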

Compound: COC(=O)CC[C@@H](C)[C@H]1CC[C@H]2[C@@H]3CC[C@@H]4C[C@H](O)CC[C@]4(C)[C@H]3CC[C@]12C [Compound 1]
Inhibition of the chymotrypsin-like activity of the 20S proteasome, in words [1]: loss of inhibitory activity

Compound: CCOC(=O)CC[C@@H](C)[C@H]1CC[C@H]2[C@@H]3CC[C@@H]4C[C@H](O)CC[C@]4(C)[C@H]3CC[C@]12C [Compound 2]
Inhibition of the chymotrypsin-like activity of the 20S proteasome, in words [1]: loss of inhibitory activity

Compound: C[C@H](CCC(=O)O)[C@H]1CC[C@H]2[C@@H]3CC[C@@H]4C[C@H](OC(=O)CCCCCC(=O)O)CC[C@]4(C)[C@H]3CC[C@]12C [Compound 8]
Inhibition of the chymotrypsin-like activity of the 20S proteasome, in words [1]: did not inhibit

Compound: C[C@H](CCC(=O)O)[C@H]1CC[C@H]2[C@@H]3CC[C@@H]4C[C@H](OC(=O)CC5(CC(=O)O)CCCC5)CC[C@]4(C)[C@H]3CC[C@]12C [Compound 10]
Mode of proteasome inhibition ([2]; Lineweaver-Burk plot, 2 μM and 4 μM compound, substrate Suc-Leu-Leu-Val-Tyr-AMC): noncompetitive inhibitor
Effect on Michaelis-Menten constant (Km) of the substrate ([2]; compound at 2 μM and 4 μM): without affecting
Effect on maximum reaction rate (Vmax) of the proteasomal activity ([2]; compound at 2 μM and 4 μM): reduced
Accumulation of Ub^G76V-GFP (green fluorescence) in cells (HeLa Ub^G76V-GFP cells): resulted in accumulation of Ub^G76V-GFP; also recorded: inhibited the proteasome

Compound: COC(=O)CC[C@@H](C)[C@H]1CC[C@H]2[C@@H]3CC[C@@H]4C[C@H](OC(=O)Cc5cccc(CC(=O)O)c5)CC[C@]4(C)[C@H]3CC[C@]12C [Compound 15]
Inhibition of the chymotrypsin-like activity of the 20S proteasome, in words [1]: lost the inhibitory activity; also recorded: loss of inhibitory activity

Compound: COC(=O)CC[C@@H](C)[C@H]1CC[C@H]2[C@@H]3CC[C@@H]4C[C@H](OC(=O)CCCCCC(=O)O)CC[C@]4(C)[C@H]3CC[C@]12C [Compound 16]
Inhibition of the chymotrypsin-like activity of the 20S proteasome, in words [1]: loss of inhibitory activity

Compound: CCOC(=O)CC[C@@H](C)[C@H]1CC[C@H]2[C@@H]3CC[C@@H]4C[C@H](OC(=O)CCCCCC(=O)O)CC[C@]4(C)[C@H]3CC[C@]12C [Compound 17]
Inhibition of the chymotrypsin-like activity of the 20S proteasome, in words [1]: loss of inhibitory activity

Inhibition of the chymotrypsin-like activity of the 20S proteasome, in words [1]: only LA inhibited
Compound: CC1(C)C=C2[C@H]3CC[C@@H]4[C@@]5(C)CCC(=O)C(C)(C)[C@@H]5CC[C@@]4(C)[C@]3(C)CC[C@@]2(C(=O)O)CC1 [moronic acid, reference compound]

Inhibition of the chymotrypsin-like activity of the 20S proteasome, in words [1]: only LA inhibited
Compound: C[C@H]1[C@H](C)CC[C@]2(C(=O)O)CC[C@]3(C)C(=CC[C@@H]4[C@@]5(C)CC[C@H](O)C(C)(C)[C@@H]5CC[C@]43C)[C@H]12 [ursolic acid, reference compound]

Source: article PMC3072167 (Bioorganic & medicinal chemistry letters, 2011)
